Screening results (PubChem)
Hits are enriched below; roughly 4.2% of the tested compounds scored in any of these assays.
FXN GAA850 act = increases GAA850 frataxin promoter reporter activity | HEK293 lucGAA850 FXN promoter luciferase reporter, 24 h; percent of 10 µM SAHA response | activation, % at 6 µM | 360,000 compounds, 0.56% hits;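 active means activation above the average of all compounds screened plus 3 SD, cutoff fixed separately per campaign, cut at about 7.5% in these data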
AHR activator = activates the human aryl hydrocarbon receptor | AHR-responsive luciferase reporter cells, luminescence | AID 2796 | activation, % at 5 µM | P35869 | 320,000 compounds, 2.5% hits; in the data active means activation above about 47%
CTSL1 counter = cathepsin L1 inhibition, PFM18AAP counter-screen. recombinant F. hepatica cathepsin L1, Z-Leu-Arg-MCA fluorescence. inhibition, % at 5.96 µM. 300,000 compounds, 0.49% hits. AID 1906;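 active means inhibition above the mean of all tested compounds plus 3 SD, set per screening campaign, cut at about 17% in these data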
HDAC3 inhib = blocks human histone deacetylase 3; 320,000 compounds, 0.15% hits; inhibition, % at 8.3 µM; recombinant HDAC3, fluorogenic peptide/trypsin coupled, fluorescence; in the data active means inhibition above about 26%, passing the limit was not always enough
Target sequence (O15379 whole entry, looked up): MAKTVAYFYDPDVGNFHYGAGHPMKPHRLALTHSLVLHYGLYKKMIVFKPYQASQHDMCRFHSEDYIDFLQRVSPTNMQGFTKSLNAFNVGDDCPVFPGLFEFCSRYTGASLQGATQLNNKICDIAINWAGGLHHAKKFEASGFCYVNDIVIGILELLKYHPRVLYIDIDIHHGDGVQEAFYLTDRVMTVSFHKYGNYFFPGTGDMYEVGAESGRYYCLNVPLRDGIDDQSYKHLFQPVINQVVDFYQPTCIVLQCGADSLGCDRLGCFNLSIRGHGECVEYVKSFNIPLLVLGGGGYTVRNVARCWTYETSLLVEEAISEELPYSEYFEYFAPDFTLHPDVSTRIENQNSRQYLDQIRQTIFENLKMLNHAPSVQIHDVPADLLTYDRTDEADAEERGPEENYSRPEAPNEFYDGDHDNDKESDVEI
SENP1 FRET inh = blocks the human SENP1 SUMO protease catalytic domain; Q9P0U3; recombinant SENP1 catalytic domain, CyPet-SUMO1-YPet FRET cleavage; inhibition, % at 10 µM; 360,000 compounds, 0.21% hits;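 active means inhibition at least 30% at 10 µM, raw YFP signal under a set limit, fluorescence ratio 0.5 to 1.5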
Target sequence (Q9P0U3 419-644 limits assumed): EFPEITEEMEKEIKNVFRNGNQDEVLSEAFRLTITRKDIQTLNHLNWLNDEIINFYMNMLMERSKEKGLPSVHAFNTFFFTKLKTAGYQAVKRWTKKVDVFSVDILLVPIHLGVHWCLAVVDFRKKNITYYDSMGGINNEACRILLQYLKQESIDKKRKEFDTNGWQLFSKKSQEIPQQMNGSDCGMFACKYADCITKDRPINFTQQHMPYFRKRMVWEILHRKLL
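Test system: hSENP1 catalytic domain, recombinant; Amount: 20 pM final SENP1 enzyme; Medium: Tris pH 8 buffer plus EDTA, NaCl, BME, BSA, NP40, catalase; Schedule: 50 min enzyme reaction, room temperature, light-protected; Technique: FRET fluorescence in CFP and YFP emission channels; Controls: no-enzyme wells low, DMSO-plus-enzyme wells high control.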
PfM18AAP inh = PfM18AAP enzyme inhibition; recombinant PfM18AAP, H-Glu-NHMec fluorogenic cleavage; 290,000 compounds, 1.2% hits; AID 1822; inhibition, % at 7.35 µM;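 active means inhibition above the campaign mean inhibition over all tested compounds plus 3 SD, cut at about 28% in these data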
Large screens that a line does not name were inactive.

N#Cc1c(-c2ccccc2)nc(SCc2cccc(Cl)c2)[nH]c1=O	none
O=C(Nc1ccc(Cl)cn1)c1cccc(F)c1	none
CNC(=O)c1ccsc1NC(=O)c1ccccc1	AHR activator 49 (no result: PfM18AAP inh)
COc1ccc(OC)c(CNC(=O)C2CCC(=O)N(CCCN3CCCC3=O)C2)c1 (stereo unspecified)	none (no result: AHR activator, CTSL1 counter)
CCOC(=O)c1ccc(NC(=O)CSc2nnc(CNc3ccc(OC)cc3)n2C)cc1	AHR activator 59
NC(=S)N/N=C/c1cccc(/C=N/NC(N)=S)c1	CTSL1 counter 18.1
Cc1oc2c(c1C(=O)c1ccccc1)C(=O)C(=O)c1ccccc1-2	AHR activator 64
C=CCC[C@@H](Cc1ccc(F)cc1)C(=O)OC[C@H](Cc1c[nH]c2ccccc12)NC(=O)[C@H](CC=C)CC(=O)NCCO	HDAC3 inhib 32 (no result: CTSL1 counter, PfM18AAP inh)
O=C(Cn1nnc(-c2ccccc2Cl)n1)NCc1ccc2c(c1)OCO2	AHR activator 64.0
COc1ccc(-c2sc3ccc(N4CCOCC4)cc3c2C#CCCO)cc1	AHR activator 97 (no result: CTSL1 counter, PfM18AAP inh)
CCNC(=O)N(CC)C[C@H]1N[C@@](Cc2ccccc2)(C(=O)OC)[C@H]2C(=O)N(C)C(=O)[C@@H]12	none (no result: CTSL1 counter, PfM18AAP inh)
N#Cc1c(-c2ccc(Cl)cc2)cc(-c2ccccc2)nc1SCC(=O)O	none
O=C(NC(=S)NNC(=O)c1ccccc1F)c1cccnc1	PfM18AAP inh 28.9
CC(CCC(=O)O)C1CC[C@@]2(C)C3C(=O)CC4C(C)(C)C(O)CC[C@]4(C)C3C(=O)C[C@]12C (stereo partly specified)	none
CCCc1nn(C)c(C(=O)Nc2ccc(C(C)(C)C)cc2)c1Cl	none
O=C1c2ccccc2C(=O)N1CCSc1ncn[nH]1	none
Cc1ccc(C(=O)N/C(=C\c2cn(S(=O)(=O)N(C)C)c3ccccc23)C(=O)NCCCN2CCOCC2)cc1	none
Cc1ccc(/C=N/NC(=O)c2cccc(S(=O)(=O)Nc3ccccc3Cl)c2)s1	AHR activator 53
O=C(/C=C/c1ccc(Br)cc1)c1ccc(NC(=O)c2ccco2)cc1	AHR activator 47.8
O=C(NCCCn1ccnc1)c1noc2c1CCCC2	AHR activator 48
O=S(=O)(c1ccc(NC(=S)NCCc2ccccc2)cc1)N1CCOCC1	none
COc1cccc(/C=N/NC(=S)Nc2cccc(C(=O)O)c2)c1O	PfM18AAP inh 38
Cc1cccc(NC(=O)CC2Nc3cccc4cccc(c34)NC2=O)c1 (stereo unspecified)	AHR activator 75
CC1CCC(NC(=O)C2CCN(S(=O)(=O)c3ccc4nc5c(c(C(=O)O)c4c3)CC(C)CC5)CC2)CC1 (stereo unspecified)	CTSL1 counter 19
COc1cccc(CNc2nc(-c3cccnc3)nc3ccccc23)c1	none
Cc1ccc(Nc2nnc(SCC(=O)Nc3cccnc3Cl)s2)cc1C	PfM18AAP inh 29
NC(=O)NC(=O)CSc1nc(-c2ccccc2)c(-c2ccccc2)n1CC1CCCO1 (stereo unspecified)	CTSL1 counter 20
OCCSc1ncnc2c1oc1ccccc12	none
CCOC(=O)C1=CN(Cc2cccc(F)c2)S(=O)(=O)N(C)C1c1ccc2ccccc2c1 (stereo unspecified)	none (no result: AHR activator, CTSL1 counter, HDAC3 inhib, PfM18AAP inh)
COCCOC(=O)C1=C(C)NC2=C(C(=O)CC(c3cccs3)C2)C1c1ccsc1 (stereo unspecified)	AHR activator 50
CCc1nc(SCc2cccnc2)c2c(=O)n(C)c(=O)n(C)c2n1	AHR activator 47.7
Cc1ccc(C(=O)Nc2ccc3c(c2)OCO3)cc1S(=O)(=O)N1CCOCC1	none
COc1ccc(N=Nc2ccc(O)c3ncccc23)cc1	AHR activator 48
COc1cc2c(cc1NC(=O)COC(=O)[C@@H](NC(=O)c1ccccc1F)C(C)C)oc1ccccc12	AHR activator 58.9
COc1ccc(CCNCC(O)COc2c(C)cccc2C)cc1OC (stereo unspecified)	none (no result: AHR activator, CTSL1 counter)
COc1ccc(C(=O)n2cc(C(=O)c3cc(C)ccc3O)cn2)cc1	HDAC3 inhib 37
CC(CNC(=O)c1ccccc1Cl)NC(=O)c1ccccc1Cl (stereo unspecified)	none (no result: PfM18AAP inh)
O=Cc1c[nH]c2ccc(C(=O)c3ccccc3)cc12	CTSL1 counter 18.1
COc1ccccc1N1C(=O)N(C(C)=O)C2C1Nc1ccccc1N2C (stereo unspecified)	AHR activator 60
O=C(Nc1ccccc1)C1=C(O)CC(c2ccoc2)CC1=Nc1ccccc1 (stereo unspecified)	CTSL1 counter 22
COc1ccccc1CNC(=O)COC(=O)/C=C/c1ccc2c(c1)OCO2	none (no result: CTSL1 counter, PfM18AAP inh)
COc1cc2sc(-c3ccc(S(C)(=O)=O)cc3)c(C(=O)NCc3ccc(C)o3)c2cc1OC	none (no result: CTSL1 counter, PfM18AAP inh)
O=C(Cc1ccccc1[N+](=O)[O-])Nc1ccc(S(=O)(=O)N2CCCC2)cc1	none
Cc1ccc2ccccc2c1C(O)c1ncc(-c2ccccc2)[nH]1 (stereo unspecified)	none (no result: AHR activator, CTSL1 counter, HDAC3 inhib, PfM18AAP inh)
COc1ccc(NC(=O)N2CCc3ccccc3C2)cc1	none (no result: AHR activator, CTSL1 counter)
COc1ccc2[nH]c3c(N4CCc5ccccc5C4)ncnc3c2c1	AHR activator 58
CSc1ccccc1NC(=O)c1cnc2scc(C)n2c1=O	AHR activator 65
COc1ccc(C(=O)Oc2ccc(=O)n(-c3ccccc3)n2)cc1	HDAC3 inhib 76.3
O=C(Nc1ccc(Cl)cc1)N1CCc2ccccc2C1	AHR activator 63
Cc1cc(SCC(=O)N(CC(C)C)c2c(N)n(CC(C)C)c(=O)[nH]c2=O)nc2ccccc12	none (no result: CTSL1 counter, HDAC3 inhib, PfM18AAP inh)
COc1cccc(CNC(=O)Cn2ncc3c(=O)oc4ccccc4c32)c1	none
O=C(Nc1ncccc1O)c1ccc(OCC2CCCO2)cc1 (stereo unspecified)	HDAC3 inhib 68.5
O=C(Nc1ccc(Cl)cc1)c1ccc2sc([C@@H]3O[C@H](CO)[C@@H](O)[C@H]3O)nc2c1	none (no result: AHR activator, CTSL1 counter, HDAC3 inhib, PfM18AAP inh)
c1ccc2c(c1)CC/C2=N/Nc1nc2ccccc2[nH]1	AHR activator 48
COc1ccccc1C(=O)N/C(=C\c1cn(S(=O)(=O)N(C)C)c2ccccc12)C(=O)N1CCN(C)CC1	none (no result: AHR activator, CTSL1 counter, HDAC3 inhib, PfM18AAP inh)
COc1ccc(Br)c(C(=O)OCC(=O)N2CCC(Cc3ccccc3)CC2)c1	none (no result: AHR activator, CTSL1 counter, HDAC3 inhib, PfM18AAP inh)
COc1ccc(O)c(C(=O)c2cnn(S(=O)(=O)c3ccc(C)cc3)c2)c1	none (no result: CTSL1 counter, PfM18AAP inh)
COc1ccc(/C=N/NC(=S)Nc2cc(C(F)(F)F)ccc2Cl)cc1	AHR activator 54
COC(=O)CN(C#N)c1nc(NC(C)C)nc(NC(C)C)n1	CTSL1 counter 69.2
O=C(Nc1ccc2c(c1)OCO2)c1cc(C2CCCCN2S(=O)(=O)c2cccs2)on1 (stereo unspecified)	none (no result: AHR activator, CTSL1 counter, HDAC3 inhib, PfM18AAP inh)
COc1cccc(-c2nc(CS(=O)(=O)CC(=O)NCCCN3CCN(C)CC3)c(C)o2)c1	none
CCCc1cc(C(=O)N/N=C/c2ccc(CC)s2)c2ccccc2n1	none
